# Experimental data published in ChEMBL document CHEMBL6134794, “Anti-Schistosomal activity and ADMET properties of 1,2,5-oxadiazinane-containing compound synthesized by visible-light photoredox catalysis” (RSC Med Chem, 2024).
# Activity calls are given as the source filed them. The calls are words filed in the database; no cut-off is given here.
# How the values were obtained:
# [1] = system: Schistosoma mansoni; assay: Anti-schistosomal activity against adult male Schistosoma mansoni assessed as motility by measuring measuring pairing and varied movement intensity using viability scale at 10 uM incubated for 24 hrs by inverted microscopic analysis; assay type: functional
# [2] = system: Schistosoma mansoni; assay: Anti-schistosomal activity against adult male Schistosoma mansoni assessed as motility by measuring pairing and varied movement intensity using viability scale at 10 uM incubated for 1 hr by inverted microscopic analysis; assay type: functional
# [3] = system: Schistosoma mansoni; assay: Anti-schistosomal activity against adult male Schistosoma mansoni assessed as motility by measuring pairing and varied movement intensity using viability scale at 10 uM incubated for 120 hrs by inverted microscopic analysis; assay type: functional
# [4] = system: Schistosoma mansoni; assay: Anti-schistosomal activity against adult female Schistosoma mansoni assessed as motility by measuring full detachment with weak movement using viability scale at 10 uM incubated for 1 hr by inverted microscopic analysis; assay type: functional
# In short: (§1)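 Adult worms freshly isolated from infected mice; cultured in RPMI 1640 with 5% FBS and penicillin/streptomycin, with or without compound (0.1, 1, 10 μM), at 37°C under 5% CO₂.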
# [5] = system: Schistosoma mansoni; assay: Anti-schistosomal activity against adult female Schistosoma mansoni assessed as motility by measuring full detachment with weak movement using viability scale at 10 uM incubated for 24 hrs by inverted microscopic analysis; assay type: functional
# [6] = system: Schistosoma mansoni; assay: Anti-schistosomal activity against adult female Schistosoma mansoni assessed as motility by measuring full detachment with weak movement using viability scale at 10 uM incubated for 120 hrs by inverted microscopic analysis; assay type: functional
# [7] = Lipophilicity, logD of the compound in phosphate-buffered saline (PBS) at pH 7.4 at 100 uM incubated for 20 mins by UPLC analysis; assay type: physicochemical; settings: buffer, pH 7.4, 20 min
# In short: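 Compound at 100 μM final in PBS with 1% DMSO. logD (pH 7.4) was derived from UPLC (BEH C18) retention times against standards of known logD. Mobile phase was ammonium acetate/acetonitrile, 2–98% B over 1 min at 0.8 mL/min.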
# [8] = Apparent permeability in human Caco-2 cells at 25 uM incubated for 2 hrs by LC-MS/MS analysis; assay type: ADME, cell-based
# In short: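 Compound at 25 µM in HBSS added to the apical side of cultured Caco-2 monolayers in transwells, with HBSS plus 1% BSA on the basolateral side. After 2 h both compartments were collected, acetonitrile-treated and centrifuged. Supernatants were quantified by LC-MS/MS and Papp calculated. "High" class means Papp above that of propranolol.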
# [9] = Stability of the compound at pH 1.2 at 5 uM assessed as compound remaining incubated for 1 hrs by LC-MS/MS analysis relative to control; assay type: physicochemical; settings: buffer, read-out: Stability
# In short: (§2)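 Compound at 5 μM in pH 1.2 dissolution test solution 1 or in PBS pH 7.4, held at 37 °C for 0, 1 and 5 h. Reactions were quenched with acetonitrile and centrifuged. Parent remaining was quantified by LC-MS/MS as a percentage of the 0 h sample.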
# [10] = Stability of the compound at pH 1.2 at 5 uM assessed as compound remaining incubated for 5 hrs by LC-MS/MS analysis relative to control; assay type: physicochemical; settings: buffer, read-out: Stability; in short: as §2
# [11] = Stability of the compound in PBS at pH 7.4 at 5 uM assessed as compound remaining incubated for 1 hr by LC-MS/MS analysis relative to control; assay type: physicochemical; settings: read-out: Stability; in short: as §2
# [12] = Metabolic stability in human liver microsome assessed as compound remaining at 500 uM incubated for 10 mins in presence of NADPH and G6PDH by LC-MS/MS analysis; settings: liver microsomes
# [13] = Metabolic stability in human liver microsome assessed as compound remaining at 500 uM incubated for 60 mins in presence of NADPH and G6PDH by LC-MS/MS analysis; settings: liver microsomes
# [14] = Metabolic stability in mouse liver microsome assessed as compound remaining at 500 uM incubated for 10 mins in presence of NADPH and G6PDH by LC-MS/MS analysis; settings: liver microsomes
# [15] = Metabolic stability in mouse liver microsome assessed as compound remaining at 500 uM incubated for 60 mins in presence of NADPH and G6PDH by LC-MS/MS analysis; settings: liver microsomes
# [16] = Cardiotoxicity in human iPSC-CM cells assessed as effect on pulse waveform by measuring calcium ion influx at 20 uM incubated for 60 mins by fluorescent indicator analysis; assay type: toxicity, cell-based; settings: 1 h
# In short: (§3)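 Human iPS cell-derived cardiomyocytes were seeded at 30,000 cells/well on gelatin and maintained 9 days. Cells were then stained with a Ca²⁺-sensitive cardiotoxicity dye kit. Ca²⁺ transients were recorded on an FDSS kinetic imager before and after compound addition.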
# [17] = Cardiotoxicity in human iPSC-CM cells assessed as decrease in beat interval by measuring calcium ion influx at 20 uM incubated for 60 mins by fluorescent indicator analysis; assay type: toxicity, cell-based; settings: 1 h; in short: as §3
# [18] = Cardiotoxicity in human iPSC-CM cells assessed as effect on pulse waveform by measuring calcium ion influx at 2 uM incubated for 60 mins by fluorescent indicator analysis; assay type: toxicity, cell-based; settings: 1 h; in short: as §3
# [19] = Cardiotoxicity in human iPSC-CM cells assessed as decrease in beat interval by measuring calcium ion influx at 2 uM incubated up to 30 mins by fluorescent indicator analysis; assay type: toxicity, cell-based; settings: 0.5 h; in short: as §3
# [20] = Cardiotoxicity in human iPSC-CM cells assessed as effect on beat interval by measuring calcium ion influx at 2 uM measured within 60 mins by fluorescent indicator analysis; assay type: toxicity, cell-based; settings: 1 h; in short: as §3
# [21] = Cardiotoxicity in human iPSC-CM cells assessed as effect on pulse waveform by measuring calcium ion influx at 0.2 uM incubated for 60 mins by fluorescent indicator analysis; assay type: toxicity, cell-based; settings: 1 h; in short: as §3
# [22] = Cardiotoxicity in human iPSC-CM cells assessed as effect on beat intervals by measuring calcium ion influx at 0.2 uM incubated for 60 mins by fluorescent indicator analysis; assay type: toxicity, cell-based; settings: 1 h; in short: as §3
# [23] = system: Schistosoma mansoni; assay: Anti-schistosomal activity against adult male Schistosoma mansoni assessed as worm death at 10 uM incubated for 1 to 120 hrs by inverted microscopic analysis; assay type: functional, organism-based; settings: time 1-120 hrs; in short: as §1
# [24] = system: HeLa; assay: Cytotoxicity against human HeLa cells assessed as cell viability at 10 uM incubated for 48 hrs by absorbance based WST-8 assay (reference value: 100 %); assay type: functional; settings: read-out: Activity
# In short: (§4)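 HeLa cells seeded at 1,000 cells/well and exposed to compound at 10, 20 or 30 μM for 2 days. WST-8 absorbance was read at 405 nm. Viability is expressed relative to DMSO-treated wells (100%).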
# [25] = system: Schistosoma mansoni; assay: Anti-schistosomal activity against adult female Schistosoma mansoni assessed as motility by measuring pairing and varied movement intensity using viability scale at 10 uM incubated for 1 hr by inverted microscopic analysis; assay type: functional
# [26] = system: Schistosoma mansoni; assay: Anti-schistosomal activity against adult female Schistosoma mansoni assessed as motility by measuring pairing and varied movement intensity using viability scale at 10 uM incubated for 24 hrs by inverted microscopic analysis; assay type: functional
# [27] = system: Schistosoma mansoni; assay: Anti-schistosomal activity against adult female Schistosoma mansoni assessed as motility by measuring pairing and varied movement intensity using viability scale at 10 uM incubated for 120 hrs by inverted microscopic analysis; assay type: functional
# [28] = Stability of the compound in PBS at pH 7.4 at 5 uM assessed as compound remaining incubated for 5 hrs by LC-MS/MS analysis relative to control; assay type: physicochemical; settings: read-out: Stability; in short: as §2
# [29] = Cardiotoxicity in human iPSC-CM cells assessed as effect on pulse waveform by measuring calcium ion influx at 0.2 to 20 uM incubated for 60 mins by fluorescent indicator analysis; assay type: toxicity, cell-based; settings: 1 h, dose 0.2-20 µM; in short: as §3
# [30] = Cardiotoxicity in human iPSC-CM cells assessed as effect on beat intervals by measuring calcium ion influx at 0.2 to 20 uM incubated for 60 mins by fluorescent indicator analysis; assay type: toxicity, cell-based; settings: 1 h, dose 0.2-20 µM; in short: as §3
# [31] = system: Schistosoma mansoni; assay: Anti-schistosomal activity against adult female Schistosoma mansoni assessed as worm death at 10 uM incubated for 1 to 120 hrs by inverted microscopic analysis; assay type: functional, organism-based; settings: time 1-120 hrs; in short: as §1
# [32] = system: HeLa; assay: Cytotoxicity against human HeLa cells assessed as cell viability at 30 uM incubated for 48 hrs by absorbance based WST-8 assay (reference value: 100 %); assay type: functional; settings: read-out: Activity; in short: as §4
structure (smiles),measurement,setting,value
O=C(C1CCCCC1)N1CON2CCc3ccccc3C2C1 (stereo not given),Activity,[1],3
same,Activity,[2],3
same,Activity,[3],3
same,Activity,[4],2
same,Activity,[5],2
same,Activity,[6],2.3
same,logD,[7],4.1
same,"Papp at 2 h, 25 µM",[8],30.5 ×10⁻⁶ cm/s
same,"remaining at 1 h, 5 µM",[9],95.1%
same,"remaining at 5 h, 5 µM",[10],94.9%
same,"remaining at 1 h, 5 µM",[11],95.2%
same,"remaining at 10 min, 500 µM",[12],47.3%
same,"remaining at 1 h, 500 µM",[13],5.9%
same,"remaining at 10 min, 500 µM",[14],2.7%
same,"remaining at 1 h, 500 µM",[15],0.2%
same,Activity,[16],Non-toxic
same,Activity,[17],Toxic
same,Activity,[18],Non-toxic
same,Activity,[19],Toxic
same,Activity,[20],Non-toxic
same,Activity,[21],Non-toxic
same,Activity,[22],Non-toxic
same,Activity,[23],inactive
same,viability at 10 µM,[24],93.1%
O=C(C1CCCCC1)N1CC(=O)N2CCc3ccccc3C2C1 (stereo not given) [PRAZIQUANTEL],Activity,[1],3.7
same,Activity,[2],3.7
same,Activity,[3],3.3
same,Activity,[25],3.7
same,Activity,[26],3.3
same,Activity,[27],3.3
same,"Papp at 2 h, 25 µM",[8],37.3 ×10⁻⁶ cm/s
same,"remaining at 1 h, 5 µM",[9],93.1%
same,"remaining at 5 h, 5 µM",[10],95%
same,"remaining at 1 h, 5 µM",[11],103%
same,"remaining at 5 h, 5 µM",[28],100%
same,Activity,[29],Non-toxic
same,Activity,[30],Non-toxic
same,Activity,[23],inactive
same,Activity,[31],inactive
same,viability at 30 µM,[32],97.1%
